The values that follow come from ChEMBL document CHEMBL1157394, “Absolute configuration and antimicrobial activity of acylhomoserine lactones” (2008).

Calls of active or inactive are those of the source. The calls are words filed in the database; no cut-off is given here.

Type in all cases: functional
The test system of one assay is Bacillus cereus. In words: Antimicrobial activity against Bacillus cereus CCT 4060 after 24 hrs by MTT method. The procedure, abridged: (§1)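 Strain grown on solid nutrient broth slants at 30 °C for 24 h, then suspended in sterile water to 3 × 10⁸ cells/mL (McFarland). Suspension diluted into Mueller-Hinton medium in 96-well plates. Samples started from 1000 µg/mL stock in 20% aqueous DMSO and serially diluted twofold. Incubated 30 °C, 24 h; 0.025% MTT added. Purple wells scored as growth, yellow as inhibition. Run in duplicate; concentration range for growth inhibition reported.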

In another assay the test system is Staphylococcus aureus. In words: Antimicrobial activity against Staphylococcus aureus CCT 1295 24 hrs by MTT method. The procedure, abridged:
as §1

The subject of the next assay is Bacillus subtilis. In words: Antimicrobial activity against Bacillus subtilis CCT 0089 after 24 hrs by MTT method. The procedure, abridged: as §1

On to `CCCCCC(=O)CC(=O)NC1CCOC1=O` (racemic), for which the figures for the Activity in the assay on Bacillus cereus, in the assay on Staphylococcus aureus and in the assay with Bacillus subtilis were 62.5 µg/mL, 500 µg/mL and 62.5 µg/mL, respectively.

Take `CCCCCCCCCC(=O)CC(=O)NC1CCOC1=O` (racemic): the results for the Activity in the assay with Bacillus cereus, in the assay with Staphylococcus aureus and in the assay with Bacillus subtilis were 125 µg/mL, 500 µg/mL and 125 µg/mL, respectively.

Regarding `CCCCCCC(=O)NC1CCOC1=O` (racemic), the outcome in the assay with Bacillus cereus and with Staphylococcus aureus was inactive. Also, in the assay on Bacillus subtilis, the Activity was found to be 500 µg/mL.

In the case of `CCCCCCCCCCCC(=O)CC(=O)NC1CCOC1=O` (racemic), the Activity turned out to be 500 µg/mL in the assay on Bacillus cereus, 500 µg/mL with Staphylococcus aureus and 250 µg/mL in the assay with Bacillus subtilis.

`O=C(N[C@H](CO)[C@H](O)c1ccc([N+](=O)[O-])cc1)C(Cl)Cl` [CHLORAMPHENICOL]: the Activity is 3.91 µg/mL in the assay on Bacillus cereus, 7.81 µg/mL with Staphylococcus aureus and 3.91 µg/mL in the assay on Bacillus subtilis.
